TAAR1 ag – agonists of human TAAR1; Q96RJ0; activation, % at 3 µM; CHO RD-HGA16 TAAR1, Fluo-8 calcium fluorescence; vehicle wells 0%, saturating PEA agonist 100%; AID 624467; 360,000 compounds, 0.99% hits;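 active means activation above the mean activation of all test compounds in the run plus 3 SD, cut at about 38% in these data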
Target sequence (Q96RJ0 whole entry, looked up): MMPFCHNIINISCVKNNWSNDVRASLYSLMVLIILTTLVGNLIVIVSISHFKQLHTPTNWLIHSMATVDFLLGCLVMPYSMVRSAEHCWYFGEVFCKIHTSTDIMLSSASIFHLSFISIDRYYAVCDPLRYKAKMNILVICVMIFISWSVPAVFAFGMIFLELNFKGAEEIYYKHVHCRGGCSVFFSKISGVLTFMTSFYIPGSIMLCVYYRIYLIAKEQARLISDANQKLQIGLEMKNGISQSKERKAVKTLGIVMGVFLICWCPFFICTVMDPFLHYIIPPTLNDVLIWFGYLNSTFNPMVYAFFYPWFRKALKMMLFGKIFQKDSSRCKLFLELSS
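Assay system: CHO-derived RD-HGA16 cells with stable Gα16 and human TAAR1; timing: 17-24 h seeding, 75 min 37 °C dye, 30 min RT; read-out: % activation from peak over basal fluorescence ratio, DMSO-to-PEA scaled; measured by: kinetic Fluo-8 calcium fluorescence; benchmarks: low control DMSO, high control PEA (EC100); doses: 3 µM single concentration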
CHO parental Ca – counter-screen for OX1R antagonists: effect in parental CHO cells; parental CHO-K1, ATP-induced calcium, Fluo-8 fluorescence; inhibition, % at 5.6 µM; 330,000 compounds, 0.63% hits; AID 463079;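 active means inhibition above that plate's mean sample inhibition plus 3 SD, cut at about 26% in these data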;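 further: 0% = ATP-challenged DMSO wells and 100% = DMSO wells without ATP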
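Test system: untransfected parental CHO cell line; also added: ATP stimulus; dosing: 5.6 µM, single dose; signal: calcium-sensitive Fluo-8 fluorescence; measure: percent inhibition of ATP-evoked calcium rise, normalized to controls; benchmarks: low control ATP plus DMSO, high control DMSO only; replication: one well per compound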
GalR3 antagonist – blocks the human galanin receptor 3; O60755; HEK293 GalR3-CNG cAMP membrane potential fluorescence; galR3 body fused to GalR1 C-terminus; inhibition, % at 3 µM; 360,000 compounds, 0.44% hits;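 active means inhibition above the screen-wide average plus 3 SD, cut at about 13% in these data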;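 further: forskolin and galanin both at EC90 stimulate the cells; cAMP rise reported by CNG channel membrane potential dye signal; 0% = forskolin plus galanin with DMSO and 100% = forskolin alone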
OX1R antag-1 – blocks the human orexin 1 receptor. OX1R-expressing cells, FRET antagonist read-out. inhibition, % at 6.6 µM. 330,000 compounds, 1.8% hits. AID 485270; in the data active means inhibition mostly above about 38%, no sharp cut-off; inactive means mostly below about 40%;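 further: 0% = agonist challenge alone and 100% = reference antagonist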
OX1R antag-2 – human HCRTR1 antagonism. O43613. CHO/OX1R cells, Fluo-8 calcium fluorescence, orexin A. inhibition, % at 5 µM. 330,000 compounds, 0.43% hits. AID 434989;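 active means inhibition above its plate's threshold, mean inhibition of all tested compounds on the plate plus 3 SD, cut at about 37% in these data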;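 further: 0% = orexin A challenge wells and 100% = SB-334867-A antagonist wells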
TAAR1 antagonist – human TAAR1 antagonism | 360,000 compounds, 1.5% hits | CHO RD-HGA16 TAAR1, Fluo-8 calcium fluorescence, antagonist | inhibition, % at 3 µM | AID 624466;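 active means inhibition above a per-plate cutoff, the mean inhibition of test compounds on that plate plus 3 SD, cut at about 49% in these data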;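 further: 0% = DMSO plus EC80 beta-PEA response and 100% = DMSO alone without agonist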
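Material: CHO RD-HGA16 cells bearing hTAAR1; compound dosing: one-point dosing, 3 µM nominal final; schedule: dye loading 75 min at 37 °C, then 30 min room temperature; measured by: calcium fluorescence with Fluo-8; control set: vehicle and agonist controls; replication: n of 1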
OX1R Fluo8 conf – OX1R (human) antagonism, confirmed; 1,100 compounds, 38% hits; CHO/OX1R cells, orexin A calcium Fluo-8 fluorescence; shares compounds with OX1R antag-2; AID 492963; inhibition, % at 5 µM; in the data active means inhibition above about 29%;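 further: 0% = agonist challenge alone and 100% = reference antagonist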
CHO Ca counter – counter-screen: parental CHO calcium response change, triplicate; 1,100 compounds, 9.3% hits; parental CHO-K1, ATP-induced calcium, Fluo-8 fluorescence; AID 492965; shares compounds with OX1R antag-2; inhibition, % at 5.6 µM;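 active means inhibition above a per-plate limit, the mean inhibition of that plate's test compounds plus 3 SD, cut at about 25% in these data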;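 further: 0% = ATP challenge with DMSO and 100% = DMSO without ATP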
OX1R HTRF confirm – confirmation of human orexin 1 receptor antagonists, HTRF format | shares compounds with OX1R antag-1 | OX1R-expressing cells, HTRF antagonist assay | inhibition, % at 6.6 µM | 1,800 compounds, 49% hits; in the data active means inhibition above about 55%;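 further: CHO cells expressing OX1R stimulated with orexin A at about EC80; 0% = agonist challenge alone and 100% = reference antagonist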
CHO-K1 HTRF cnt – counter-screen: parental CHO-K1 HTRF response | AID 493232 | parental CHO-K1 cells, HTRF counterscreen | shares compounds with OX1R antag-1 | 1,800 compounds, 48% hits | inhibition, % at 6.6 µM; in the data active means inhibition above about 17%;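 further: 0% = agonist challenge with vehicle and 100% = vehicle alone without agonist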
An asterisk follows results filed as active; / = no result given. An excerpt weighted towards active compounds, which were near 4.2% of everything screened.

SMILES	TAAR1 ag	CHO parental Ca	GalR3 antagonist	OX1R antag-1	OX1R antag-2	TAAR1 antagonist	OX1R Fluo8 conf	CHO Ca counter	OX1R HTRF confirm	CHO-K1 HTRF cnt
S=c1[nH]nc(-c2cc(-c3ccccc3)n[nH]2)n1/N=C/c1cccs1	0	-9	9	88*	53*	-17	27	3	62*	4
COc1ccc(CCNc2ccc(N3C(=O)CC(C)C3=O)cc2[N+](=O)[O-])cc1 (configuration not stated)	1	-8	-7	29	-16	17	/	/	/	/
Cn1c(=O)c(C(=O)COC(=O)c2cc(-c3ccco3)nc3ccccc23)c(N)n(CC2CC2)c1=O	/	8	/	69*	37	/	26	-4	64*	3
CCCn1c(SCC(=O)Nc2cccc(S(=O)(=O)NC3=NCCCCC3)c2)nc2ccccc2c1=O	1	-33	-4	15	-40	-8	/	/	/	/
O=C1C=CC(=O)N1c1ccc2c(c1)Cc1cc(F)ccc1-2	14	/	-3	/	/	48	/	/	/	/
C=CCn1c(SCc2ccccc2C#N)nnc1-c1cc(Br)ccc1O	20	17	-6	53*	53*	32	11	23	31	-2
Cc1ccc(Cn2nc(C)cc2C(=O)Nc2ccc(Cl)cc2)cc1	9	-19	-2	56*	44	-4	28	-14	62*	11
COc1ccc(OC(=O)N2CCOCC2)cc1	-1	3	-8	-3	26	-1	-1	3	/	/
Cc1c(C(=O)OCC(=O)NCCN2C(=O)CSC2=O)oc2c1ccc1ccccc12	4	-5	-1	77*	22	13	33*	-8	88*	11
Cc1cccc(C)c1C(=O)N[C@@H](Cc1ccccc1)C(=O)O	5	-5	9	6	-72	6	/	/	/	/
COc1ccc(OC)c(CCNC(=O)Cn2ccc3cc(S(=O)(=O)N4CCCC4)ccc32)c1	3	-6	0	54*	26	-10	22	-5	63*	3
COCC(=O)Nc1cc(C(=O)NCC(C)C)ccc1Cl	2	2	2	6	32	2	-3	-1	/	/
COC(=O)c1cc(NC(=O)CC(=O)c2cccc(N)c2)cc(C(=O)OC)c1	0	/	-5	/	/	19	/	/	/	/
CCOC(=O)c1[nH]c2ccccc2c1NC(=O)c1ccc(Br)o1	7	-13	-9	99*	101*	35	34*	-3	90*	9
COC(=O)c1ccccc1NC(=O)c1sc(=S)n(C)c1N	6	18	-1	93*	78*	6	97*	-11	94*	1
O=C(CN(C1CCCCC1)S(=O)(=O)c1ccccc1)N1CCCC1	-3	-7	-1	26	-19	-2	/	/	/	/
CNc1nc(Nc2ccc(C)c(Cl)c2)c2cnn(C)c2n1	13	-16	-7	84*	33	29	9	-7	84*	12
CNc1oc(-c2cccc3ccccc23)nc1C#N	-2	-15	-5	90*	92*	14	68*	-2	94*	5
OCc1ccccc1CNCc1ccccc1	7	3	-2	22	5	0	/	/	/	/
